Compound activity as filed in PubChem BioAssay.
Not all results are given here.
HKDC1 act: activators of human hexokinase HKDC1; hit rate 0.056% among 340,000; Q2TB90; recombinant HKDC1, G6PDH/diaphorase resazurin fluorescence; hits give low values; activity change, negative = activation, % at 20 µM;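 active = activation of 40% or more at 20 µM, a change of -40% or lower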
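system = in-house human HKDC1 enzyme, G6PDH and diaphorase coupling enzymes | amount = HKDC1 5 µg/mL | measured by = resorufin fluorescence from 100 µM resazurin, NADP 1 mM, Ex 525/Em 613 nm | times = enzyme reaction 90 min, room temperature, in dark | doses = single compound dose of 20 µM, 1% DMSO final | medium = Tris/MgCl2 buffer, pH 8.0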
Each line names hits and unclear results; the compound was inactive in the other large screens.

COc1cc(/C=C2\SC(c3ccccc3)=NC2=O)cc(Cl)c1O	none
O=C(O)CSc1cc(NS(=O)(=O)c2cccc([N+](=O)[O-])c2)c2ccccc2c1O	none
CCOC(=O)c1c(NC(=O)CSc2nnnn2-c2ccc(OC)cc2)sc(C)c1C	HKDC1 act -48
O=C(O)c1ccccc1-c1c2cc(I)c(=O)c(I)c-2oc2c(I)c(O)c(I)cc12	none
O=S(=O)(Nc1ccc(O)c2ccccc12)c1ccc(F)cc1	none
CC1=NOC(=O)/C1=C\c1ccc(-c2cc(Cl)ccc2Cl)o1	none
O=C(NCc1ccccn1)c1cc(S(=O)(=O)N2CCN(c3ccccc3)CC2)ccc1Cl	none
COCCNc1ccc([N+](=O)[O-])cc1C(=O)Nc1cccc(C)n1	HKDC1 act -58
Cc1ccccc1/C=C/C(=O)c1ccc([N+](=O)[O-])o1	none
Nc1ccc(S(=O)(=O)c2cc(O)c3ccccc3c2O)cc1	none
CCCN(CCC)C(=O)c1cc([N+](=O)[O-])cc2c1-c1ccc([N+](=O)[O-])cc1C2=C(C#N)C#N	none
CCCC(NC(=O)Cc1c(C)c2cc3c(C)c(C)oc3c(C)c2oc1=O)C(=O)N[C@@H](Cc1ccccc1)C(=O)O (stereo not given in full)	none
O=C(O)c1[nH]c2ccccc2c1C(c1cc(Cl)cc([N+](=O)[O-])c1O)c1c(C(=O)O)[nH]c2ccccc12	none
O=Cc1[nH]c2ccccc2c1N(C(=O)CCl)c1ccccc1	none
O=C(NCCc1ccccc1)c1cnn2c(C(F)F)cc(C3CC3)nc12	none
O=C(COc1ccccc1/C=C\c1[nH]c(=O)[nH]c(=O)c1[N+](=O)[O-])Nc1ccccc1	none
O=C1C(Cl)=C(N2CCC(C(=O)O)CC2)C(=O)c2ccccc21	none
O=c1c2ccccc2nc2n1CCC2	none
CCc1ccc(S(=O)(=O)Nc2ccc(O)c3ccccc23)cc1	none
CC(=O)Nc1ccc(C2=NNC(=Nc3cccc(S(=O)(=O)N(C)C)c3)SC2)cc1	HKDC1 act -284
COC1=C(Br)C(=O)c2ncccc2C1=O	none
O=C(CN(C(=O)CCC(=O)Nc1ccccn1)c1ccc2c(c1)OCO2)NCc1ccc(F)cc1	HKDC1 act -46
CC(NC1=CC(=O)c2cccnc2C1=O)C(O)c1ccccc1 (stereo not given)	none
Cc1ccc(-c2nc(NC(=O)CSc3cc(C)c4ccccc4n3)ns2)cc1	none
O=C1C=CC2(C=C1)O[C@H](Cc1ccccc1)[C@@H](Cc1ccccc1)O2	none
S=C(NCCc1ccc(Cl)cc1)NCc1ccccc1	HKDC1 act -63
CCN(CC)c1ccc(/C=N/NC(=O)c2cccc(S(=O)(=O)Nc3ccccc3OC)c2)c(O)c1	HKDC1 act -43
CCN(CC)c1ccc2c(c1)oc(=O)c1c(Cl)cc(=O)oc12	none
O=C(Nc1ccc2nc(-c3ccco3)c(-c3ccco3)nc2c1)N1CCCCCC1	none
CCOc1ccc2c(c1)C(NC(C)=O)C(=O)N2CCN1CCOCC1 (stereo not given)	none
C/C(=N\NC(=O)c1cc(C2CC2)nc2ccccc12)c1ccc(O)cc1O	HKDC1 act -44
COc1ccc(C2=NNC(=Nc3cc(S(=O)(=O)N(C)C)ccc3C)SC2)c(OC)c1	HKDC1 act -125
COC(=O)CCC(=O)OC1(C)C(=O)C2=CN(Cc3ccccc3)C(c3ccc(OC)cc3)=CC2=C(Br)C1=O (stereo not given)	none
Cc1[nH]c2ccccc2c1C1=CC(=O)C=CC1=O	none
O=C(O)c1ccccc1-c1ccc(/C=c2\sc3nc4cc(Br)cnc4n3c2=O)o1	none
CC1(OC(=O)CCc2ccccc2)C(=O)C=C2C=C(c3ccc(C#N)cc3)N(Cc3ccccc3)C=C2C1=O (stereo not given)	none
O=C1C(=Cc2ccc(Br)o2)C(=O)c2ccccc21	none
Cc1ccc(S(=O)(=O)Nc2c(O)ccc3ccccc23)cc1	none
C[c-]1[c-](C)[c-](C)[c-](C)[c-]1C.[Fe].c1cc2nccc(N3CCCC3)[c-]2c1 (stereo not given)	none
Oc1ccc(O)c(Cc2nc3ccccc3[nH]2)c1	none
COc1ccc(/C=C/C(=O)NC(=S)NNC(=O)c2cnccn2)cc1	HKDC1 act -40
Cc1nc2c3cc(F)ccc3n(Cc3ccccc3)c2s1	HKDC1 act -60
COc1cc(N=c2ssnc2Cl)cc(OC)c1	HKDC1 act -51
O=C1/C(=C/Nc2cccc([N+](=O)[O-])c2)CCc2ccccc21	none
N#CC(C#N)=Cc1cc2ccccc2nc1N1CCCCC1	none
Cc1ccc2c(c1C)NC(C(=O)O)C1CC=CC21 (stereo not given)	none
CCC1C/C(=C\c2cccnc2)C(=O)/C(=C/c2cccnc2)C1 (stereo not given)	none
Cc1cc(C(F)F)n2ncc(C(=O)NCCc3ccc(Cl)cc3)c2n1	none
O=C(Cc1ccc(Cl)cc1Cl)Nc1cccc(S(=O)(=O)Nc2ccccc2F)c1	HKDC1 act -41
COc1ccc(OC)c(NC(=O)CSc2ccc(-c3ccco3)nn2)c1	none
O=C1C(SCCO)=C(SCCO)C(=O)c2ccccc21	none
Clc1ccc(N=c2ssnc2Cl)nc1	HKDC1 act -194
COC(=O)c1ccc(NCc2c(O)ccc(O)c2Br)cc1Cl	none
Cc1onc(-c2ccccc2)c1C(=O)NC(=S)NNC(=O)c1ccccc1O	HKDC1 act -45
NC(=NCCCCCCN=C(N)/N=C(\N)Nc1ccc(Cl)cc1)/N=C(\N)Nc1ccc(Cl)cc1	none
COc1cccc(OC)c1-c1nn2c(-c3cc(-c4ccccc4)n[nH]3)nnc2s1	none
Cn1c(SSc2ccc(-c3cccnc3)n2C)ccc1-c1cccnc1	HKDC1 act -341
CCOC(=O)C1=C(Cc2ccc(Cl)cc2)C(=O)c2ccccc2C1=O	none
CCN(CC)c1ccc(NC(=O)c2ccccc2Br)cc1S(=O)(=O)Nc1ccccc1OC	HKDC1 act -43
Cc1ccc(/C=C/c2nc3sc(C(=O)O)c(C)c3c(=O)[nH]2)cc1[N+](=O)[O-]	none
O=C1C=C(N(CCO)Cc2ccccc2)c2ccccc2C1=O	none
CC1=C(SCc2ccccc2)C(=O)c2ccccc2C1=O	none
NC(=S)N/N=C/c1ccc(Br)o1	HKDC1 act -55
O=C(Nc1ccc(F)cc1)C(=O)c1c(O)[nH]c2ccc([N+](=O)[O-])cc12	none
C=CC(=O)N1C/C(=C/c2ccc(Cl)cc2)C(=O)/C(=C\c2ccc(Cl)cc2)C1	none
COC(=O)c1ccc2c(c1)C(C)(C)C(/C=C/c1ccccc1O)=[N+]2C	none
NC(=O)[C@H]1CC2(CC(c3cccc(NC(=O)[C@H]4CCC(=O)N4)c3)=NO2)CN1C(=O)c1ccccc1 (stereo not given in full)	none
COC(=O)c1ccccc1NC1=C/C(=N\S(=O)(=O)c2ccc(C(=O)O)cc2)c2ccccc2C1=O	none
O=C(O)c1cc(O)c2c(c1)[C@@H]([C@H]1c3cc(C(=O)O)cc(O)c3C(=O)c3c(O[C@@H]4O[C@H](CO)[C@@H](O)[C@H](O)[C@H]4O)cccc31)c1cccc(OC3O[C@H](CO)[C@@H](O)[C@H](O)[C@H]3O)c1C2=O (stereo not given in full)	none
CN(C)S(=O)(=O)c1cccc(N=C2NN=C(c3ccccc3)CS2)c1	HKDC1 act -281
O=C(NC(=S)NNC(=O)c1cnccn1)c1ccc(F)cc1	HKDC1 act -48
O=C(O)CCNc1cc(N2CCN(C(=O)c3ccco3)CC2)c2noc3c2c1C(=O)c1ccccc1-3	none
CCOC(=O)c1cc(-c2ccc(/C=C3/C(=O)N(c4ccc(C(=O)O)cc4)N=C3C)o2)ccc1Cl	none
O=C1C(Nc2ccccc2)=C/C(=N/S(=O)(=O)c2cccs2)c2ccccc21	none
CC(=O)C1=C(c2cccc([N+](=O)[O-])c2)N(C(C)=O)n2c(C)nnc2S1	HKDC1 act -308
